# Results: ChEMBL document CHEMBL1143463, “Potential antitumor agents: flavones and their derivatives from Linaria reflexa Desf” (Bioorg Med Chem Lett, 2005)
# Assays:
# [1] = system: Caco-2; assay: In vitro inhibitory concentration against human colorectal adenocarcinoma Caco-2 cells in the presence of vinblastine sulfate salt; format: functional, cell-based
# Outline: (§1)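 Cultured in DMEM with 10% FBS, 1% L-glutamine and 1% penicillin/streptomycin at 37 °C in 5% CO2. After 24 h attachment at 2–5 × 10^4 cells/well, cells were treated 48 h with serial dilutions at final 0.25–50 in DMSO-containing medium, six replicates. Survival measured by SRB staining of TCA-fixed cells at 564 nm against untreated control. IC50 from dose–response curves; three experiments, mean ± SD.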
# [2] = system: ACHN; assay: In vitro inhibitory concentration against renal adenocarcinoma cell line (ACHN) in the presence of taxol; format: functional, cell-based; conditions: Homo sapiens
# Outline: (§2)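 Cell lines grown in RPMI 1640 with 10% FBS, 1% L-glutamine and 1% penicillin/streptomycin at 37 °C in 5% CO2. Seeded at 2–5 × 10^4 cells/well and left 24 h, then exposed 48 h to serial dilutions at final 0.25–50 (DMSO vehicle), six replicates. Cells fixed with cold TCA, stained with SRB, and read at 564 nm. IC50 taken from % inhibition curves, three experiments, mean ± SD.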
# [3] = In vitro inhibitory concentration against human amelanotic melanoma cell line (C32) in the presence of vinblastine sulfate salt; format: functional; outline: as §2
# [4] = system: HepG2; assay: In vitro inhibitory concentration against human hepatocellular carcinoma HepG-2 cells in the presence of vinblastine sulfate salt; format: functional, cell-based; outline: as §1
# [5] = system: COR-L23; assay: In vitro inhibitory concentration against human carcinoma COR-L23 cells in the presence of vinblastine sulfate salt; format: functional, cell-based; outline: as §2
# [6] = system: MRC5; assay: In vitro inhibitory concentration against human fetal lung MRC-5 cell line in the presence of vinblastine sulfate salt; format: functional, cell-based; outline: as §1
smiles,measurement,setting,value
COc1ccc(-c2cc(=O)c3c(O)c(OC)c(O[C@@H]4OC(CO[C@@H]5OC(C)[C@H](O)[C@H](OC(C)=O)C5O)[C@@H](O)[C@H](O)C4O)cc3o2)cc1 (some centres undefined),IC50,[1],14 µM
same,IC50,[2],16.9 µM
same,IC50,[3],21.5 µM
same,IC50,[4],10.9 µM
same,IC50,[5],10.4 µM
same,IC50,[6],> 75.3 µM
COc1ccc(-c2cc(=O)c3c(O)c(OC)c(O[C@@H]4OC(CO[C@@H]5OC(C)[C@H](OC(C)=O)[C@H](O)C5O)[C@@H](O)C(O)[C@@H]4O)cc3o2)cc1 (some centres undefined),IC50,[1],8.01 µM
same,IC50,[2],11.2 µM
same,IC50,[3],12.6 µM
same,IC50,[4],23.2 µM
same,IC50,[5],5.17 µM
same,IC50,[6],> 75.3 µM
C[C@]12O[C@H]1[C@@H](O)[C@]1(O)C=CO[C@@H](O[C@@H]3O[C@H](CO)[C@@H](O)[C@H](O)[C@H]3O)[C@@H]12 [ANTIRRHINOSIDE],IC50,[1],> 138 µM
same,IC50,[2],> 138 µM
same,IC50,[3],> 138 µM
same,IC50,[4],> 138 µM
same,IC50,[5],> 138 µM
same,IC50,[6],> 138 µM
COc1ccc(-c2cc(=O)c3c(O)c(OC)c(O[C@@H]4OC(CO[C@@H]5OC(C)[C@H](O)[C@H](O)C5OC(C)=O)[C@@H](O)[C@H](O)C4O)cc3o2)cc1 (some centres undefined) [ISOLINARIIN A],IC50,[1],8.54 µM
same,IC50,[2],14 µM
same,IC50,[3],11.8 µM
same,IC50,[4],16.4 µM
same,IC50,[5],6.68 µM
same,IC50,[6],> 75.3 µM
COc1ccc(-c2cc(=O)c3c(O)c(OC)c(O)cc3o2)cc1 [PECTOLINARIGENIN],IC50,[3],7.02 µM
same,IC50,[6],> 159 µM
COc1ccc(-c2cc(=O)c3c(O)c(OC)c(O[C@@H]4O[C@H](CO[C@@H]5O[C@@H](C)[C@H](O)[C@@H](O)[C@H]5O)[C@@H](O)[C@H](O)[C@H]4O)cc3o2)cc1 [PECTOLINARIN],IC50,[3],7.17 µM
same,IC50,[4],14.1 µM
same,IC50,[6],> 80.3 µM
